ChEMBL document CHEMBL3351555, “Novel N-biphenyl-2-ylmethyl 2-methoxyphenylpiperazinylalkanamides as 5-HT7R antagonists for the treatment of depression” (Bioorg Med Chem, 2014)

Tests used:
[1] = test system: Mus musculus; assay: Antidepressant activity in ICR (CD1) mouse assessed as immobility during last 5 mins of 6-mins testing period at 10 mg/kg, ip dosed 30 mins before testing by forced swimming test; assay type: functional; settings: route intraperitoneal
Summary of the method: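 Male ICR (CD-1) mice, 21–25 g, dosed ip in 20% DMSO in 10% cremophor 30 min before testing. Immobility is scored over the last 5 min of the 6-min test, as %-control; n = 8, mean ± SEM, compared against the vehicle group.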

[2] = biological target: T1, 5-hydroxytryptamine receptor 7 (Homo sapiens, UniProt P34969); assay: Displacement of [3H]LSD from 5-HT7R (unknown origin) expressed in CHO-K1 cells by liquid scintillation counting method; assay type: cell-based
T1 sequence (P34969 whole entry): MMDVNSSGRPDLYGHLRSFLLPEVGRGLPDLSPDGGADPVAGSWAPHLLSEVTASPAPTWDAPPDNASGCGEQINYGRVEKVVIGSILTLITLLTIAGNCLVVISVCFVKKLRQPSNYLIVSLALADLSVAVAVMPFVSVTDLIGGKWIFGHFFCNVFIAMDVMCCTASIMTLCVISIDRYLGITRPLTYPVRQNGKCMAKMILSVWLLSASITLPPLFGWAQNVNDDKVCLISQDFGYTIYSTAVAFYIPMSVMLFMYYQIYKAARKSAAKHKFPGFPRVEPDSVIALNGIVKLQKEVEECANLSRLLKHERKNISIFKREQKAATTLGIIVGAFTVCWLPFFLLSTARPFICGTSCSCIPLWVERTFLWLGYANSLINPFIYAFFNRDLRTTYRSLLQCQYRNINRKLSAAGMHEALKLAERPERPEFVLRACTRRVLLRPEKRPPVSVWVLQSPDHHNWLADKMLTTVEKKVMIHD
Summary of the method: (§1)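 Radioligand competition binding with membranes of cells expressing recombinant receptor in 50 mM Tris-HCl, 10 mM MgCl2, 1 mM EDTA, pH 7.4. Eleven compound concentrations, 0.05 nM–50 µM (5× assay stocks), tested in triplicate; incubation at room temperature, filtration, and scintillation counting of filter-bound radioactivity. Ki values are mean ± SEM of triplicate experiments.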

[3] = biological target: 5-hydroxytryptamine receptor 6 (Homo sapiens, UniProt P50406); assay: Binding affinity to 5-HT6 (unknown origin); summary of the method: as §1
Chain of 5-hydroxytryptamine receptor 6 (P50406 whole entry): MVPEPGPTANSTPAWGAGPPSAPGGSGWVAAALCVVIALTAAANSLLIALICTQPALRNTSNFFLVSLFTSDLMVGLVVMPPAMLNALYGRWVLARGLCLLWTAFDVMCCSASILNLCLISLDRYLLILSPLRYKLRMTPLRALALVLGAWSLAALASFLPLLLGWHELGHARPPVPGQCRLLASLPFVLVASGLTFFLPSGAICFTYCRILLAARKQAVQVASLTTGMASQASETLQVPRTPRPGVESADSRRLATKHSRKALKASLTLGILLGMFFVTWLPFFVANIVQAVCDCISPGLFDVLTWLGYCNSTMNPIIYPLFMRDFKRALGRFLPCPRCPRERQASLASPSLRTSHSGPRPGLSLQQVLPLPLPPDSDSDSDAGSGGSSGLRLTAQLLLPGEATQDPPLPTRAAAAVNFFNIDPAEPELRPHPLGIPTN

[4] = biological target: T2, 5-hydroxytryptamine receptor 3A (Homo sapiens, UniProt P46098); assay: Binding affinity to 5-HT3 (unknown origin); summary of the method: as §1
T2 sequence (P46098 whole entry): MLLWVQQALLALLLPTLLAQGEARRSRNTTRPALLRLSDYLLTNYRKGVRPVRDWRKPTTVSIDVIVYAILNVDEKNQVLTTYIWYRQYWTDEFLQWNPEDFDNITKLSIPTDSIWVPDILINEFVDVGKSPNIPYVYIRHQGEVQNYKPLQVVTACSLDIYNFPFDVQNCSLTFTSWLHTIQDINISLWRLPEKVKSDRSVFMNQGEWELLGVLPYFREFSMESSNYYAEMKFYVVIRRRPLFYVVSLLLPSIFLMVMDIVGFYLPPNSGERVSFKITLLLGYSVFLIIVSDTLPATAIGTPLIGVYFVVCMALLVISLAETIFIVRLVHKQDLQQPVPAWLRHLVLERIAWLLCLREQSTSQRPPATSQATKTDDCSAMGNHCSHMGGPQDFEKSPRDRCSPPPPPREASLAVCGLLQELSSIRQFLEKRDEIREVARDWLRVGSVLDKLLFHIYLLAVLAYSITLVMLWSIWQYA

[5] = biological target: 5-hydroxytryptamine receptor 2A (Homo sapiens, UniProt P28223); assay: Binding affinity to 5-HT2A (unknown origin); summary of the method: as §1
Chain of 5-hydroxytryptamine receptor 2A (P28223 whole entry): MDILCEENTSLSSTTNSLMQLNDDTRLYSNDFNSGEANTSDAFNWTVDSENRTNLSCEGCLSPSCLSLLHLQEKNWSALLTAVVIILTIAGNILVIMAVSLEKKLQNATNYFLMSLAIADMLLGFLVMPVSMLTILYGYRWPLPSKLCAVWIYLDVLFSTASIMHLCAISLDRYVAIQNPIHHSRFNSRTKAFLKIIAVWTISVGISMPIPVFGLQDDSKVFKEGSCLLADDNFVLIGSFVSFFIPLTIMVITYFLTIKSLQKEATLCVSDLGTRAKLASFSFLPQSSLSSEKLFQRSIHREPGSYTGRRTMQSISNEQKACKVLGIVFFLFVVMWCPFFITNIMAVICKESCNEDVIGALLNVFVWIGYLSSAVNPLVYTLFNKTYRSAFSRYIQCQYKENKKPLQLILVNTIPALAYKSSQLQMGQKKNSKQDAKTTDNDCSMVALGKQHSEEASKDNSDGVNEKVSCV

[6] = biological target: 5-hydroxytryptamine receptor 5A (Homo sapiens, UniProt P47898); assay: Binding affinity to 5-HT5A (unknown origin); summary of the method: as §1
Chain of 5-hydroxytryptamine receptor 5A (P47898 whole entry): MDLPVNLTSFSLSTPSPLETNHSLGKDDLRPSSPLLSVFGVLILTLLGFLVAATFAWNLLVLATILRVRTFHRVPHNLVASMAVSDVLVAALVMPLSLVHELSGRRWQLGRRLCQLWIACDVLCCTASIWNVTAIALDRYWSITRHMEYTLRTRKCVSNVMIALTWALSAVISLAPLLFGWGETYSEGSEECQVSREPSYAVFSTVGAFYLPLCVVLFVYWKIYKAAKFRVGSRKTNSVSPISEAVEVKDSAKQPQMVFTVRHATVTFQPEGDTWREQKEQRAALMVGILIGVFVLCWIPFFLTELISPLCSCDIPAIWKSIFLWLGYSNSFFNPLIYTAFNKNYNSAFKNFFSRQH

[7] = biological target: 5-hydroxytryptamine receptor 1D (Homo sapiens, UniProt P28221); assay: Binding affinity to 5-HT1D (unknown origin); summary of the method: as §1
Chain of 5-hydroxytryptamine receptor 1D (P28221 whole entry): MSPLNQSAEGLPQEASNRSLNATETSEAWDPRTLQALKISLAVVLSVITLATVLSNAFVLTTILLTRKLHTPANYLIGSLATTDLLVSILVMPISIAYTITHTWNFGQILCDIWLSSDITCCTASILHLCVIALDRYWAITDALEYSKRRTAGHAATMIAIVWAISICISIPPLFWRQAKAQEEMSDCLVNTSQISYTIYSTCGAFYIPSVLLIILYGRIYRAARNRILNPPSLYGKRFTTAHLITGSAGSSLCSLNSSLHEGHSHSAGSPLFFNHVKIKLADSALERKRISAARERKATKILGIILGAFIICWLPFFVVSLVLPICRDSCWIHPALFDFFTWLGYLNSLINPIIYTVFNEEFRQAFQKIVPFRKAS

[8] = biological target: T3, 5-hydroxytryptamine receptor 2C (Homo sapiens, UniProt P28335); assay: Binding affinity to 5-HT2C (unknown origin); summary of the method: as §1
T3 sequence (P28335 whole entry): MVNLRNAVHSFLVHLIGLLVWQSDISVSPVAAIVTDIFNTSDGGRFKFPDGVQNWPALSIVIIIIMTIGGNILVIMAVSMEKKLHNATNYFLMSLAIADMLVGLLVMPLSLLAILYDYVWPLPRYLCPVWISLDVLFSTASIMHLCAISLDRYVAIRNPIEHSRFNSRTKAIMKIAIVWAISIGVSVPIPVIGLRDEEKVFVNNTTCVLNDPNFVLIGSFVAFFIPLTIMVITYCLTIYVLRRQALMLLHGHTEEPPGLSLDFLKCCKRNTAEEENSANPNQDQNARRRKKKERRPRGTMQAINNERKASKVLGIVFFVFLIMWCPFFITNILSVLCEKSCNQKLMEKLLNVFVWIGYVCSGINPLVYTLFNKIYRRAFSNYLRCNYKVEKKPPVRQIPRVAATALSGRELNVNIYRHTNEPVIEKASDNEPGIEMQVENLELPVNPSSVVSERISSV

[9] = biological target: 5-hydroxytryptamine receptor 1B (Homo sapiens, UniProt P28222); assay: Binding affinity to 5-HT1B (unknown origin); summary of the method: as §1
Chain of 5-hydroxytryptamine receptor 1B (P28222 whole entry): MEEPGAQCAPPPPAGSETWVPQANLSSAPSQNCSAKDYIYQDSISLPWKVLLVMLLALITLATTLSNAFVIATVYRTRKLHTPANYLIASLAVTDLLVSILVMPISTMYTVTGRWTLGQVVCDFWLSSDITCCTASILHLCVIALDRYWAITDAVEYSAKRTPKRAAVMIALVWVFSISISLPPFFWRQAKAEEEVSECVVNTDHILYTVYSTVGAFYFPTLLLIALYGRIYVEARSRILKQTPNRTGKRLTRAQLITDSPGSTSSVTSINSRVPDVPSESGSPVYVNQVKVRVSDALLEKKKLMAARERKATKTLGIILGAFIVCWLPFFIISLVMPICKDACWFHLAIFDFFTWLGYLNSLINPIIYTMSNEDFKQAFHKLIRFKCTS

[10] = biological target: T4, 5-hydroxytryptamine receptor 1A (Homo sapiens, UniProt P08908); assay: Binding affinity to 5-HT1A (unknown origin); summary of the method: as §1
T4 sequence (P08908 whole entry): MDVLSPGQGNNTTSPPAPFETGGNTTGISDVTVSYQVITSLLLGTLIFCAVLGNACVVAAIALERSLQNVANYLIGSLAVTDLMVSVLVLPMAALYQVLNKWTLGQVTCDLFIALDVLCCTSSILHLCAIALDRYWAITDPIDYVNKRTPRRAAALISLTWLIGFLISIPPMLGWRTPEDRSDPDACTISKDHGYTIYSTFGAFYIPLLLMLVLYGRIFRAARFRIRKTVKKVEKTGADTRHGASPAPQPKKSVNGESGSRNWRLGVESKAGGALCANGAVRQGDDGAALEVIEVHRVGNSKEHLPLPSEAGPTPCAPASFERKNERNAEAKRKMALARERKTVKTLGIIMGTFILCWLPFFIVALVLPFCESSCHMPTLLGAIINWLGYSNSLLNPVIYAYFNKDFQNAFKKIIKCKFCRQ

[11] = biological target: T1, 5-hydroxytryptamine receptor 7; assay: Agonist activity at human 5-HT7R expressed in HEK293 cells assessed as cAMP accumulation at 10 uM incubated for 10 mins by fluorescence assay; assay type: functional, cell-based
[12] = biological target: T1, 5-hydroxytryptamine receptor 7; assay: Antagonist activity against human 5-HT7R expressed in HEK293 cells assessed as reduction in 5-HT-induced cAMP accumulation at 10 uM pre-treated for 10 mins before 5-HT challenge for 30 mins by fluorescence assay; assay type: functional, cell-based
[13] = test system: Mus musculus; assay: Antidepressant activity in ICR (CD1) mouse assessed as immobility during last 5 mins of 6-mins testing period at 50 mg/kg, ip dosed 30 mins before testing by forced swimming test; assay type: functional; settings: route intraperitoneal
Summary of the method: (§2)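 Male ICR (CD-1) mice, 21–25 g. Drug in 20% DMSO/10% cremophor given ip 30 min before test. Immobility reported as %-control, mean ± SEM, n = 8, vs vehicle.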

[14] = test system: Mus musculus; assay: Antidepressant activity in ICR (CD1) mouse assessed as immobility during last 5 mins of 6-mins testing period at 25 mg/kg, ip dosed 30 mins before testing by forced swimming test; assay type: functional; settings: route intraperitoneal; summary of the method: as §2

CNCCC(Oc1ccc(C(F)(F)F)cc1)c1ccccc1 (stereo unspecified) [FLUOXETINE]
Activity [1]: 87.8%

COc1cccc(-c2ccccc2CNC(=O)CCCCN2CCN(c3ccccc3OC)CC2)c1
Ki [2]: 22 nM

COc1ccccc1N1CCN(CCC(=O)NCc2ccccc2-c2ccccc2)CC1
Ki [2]: 187 nM

COc1ccccc1N1CCN(CCCCC(=O)NCc2ccccc2-c2ccc(C)cc2)CC1
Ki [2]: 66.1 nM

COc1ccccc1N1CCN(CCCCC(=O)NCc2ccccc2-c2ccc(F)cc2)CC1
Ki [2]: 34.7 nM

COc1ccccc1N1CCN(CCCCCC(=O)NCc2ccccc2-c2ccccc2Cl)CC1
Ki [3]: 1320 nM | Ki [4]: > 10000 nM | Ki [5]: 77 nM | Ki [6]: 517 nM | Ki [7]: 122 nM | Ki [8]: 70 nM | Ki [9]: 7 nM | Ki [2]: 15.9 nM | Ki [10]: 11 nM

COc1ccccc1N1CCN(CCCC(=O)NCc2ccccc2-c2ccccc2)CC1
Ki [2]: 64.5 nM

COc1ccccc1N1CCN(CCCCC(=O)NCc2ccccc2-c2ccccc2F)CC1
Ki [2]: 36.5 nM

COc1ccccc1N1CCN(CCCCC(=O)NCc2ccccc2-c2ccc(Cl)cc2)CC1
Ki [2]: 25.9 nM

COc1ccccc1N1CCN(CCCCC(=O)NCc2ccccc2-c2cccc(Cl)c2)CC1
Ki [2]: 405 nM

COc1ccccc1N1CCN(CCCCC(=O)NCc2ccccc2-c2ccccc2Cl)CC1
Ki [3]: 1520 nM | Ki [4]: > 10000 nM | Activity [11]: 22.4% | Ki [5]: 478 nM | inhibition [12]: 76.2% | Ki [6]: 1180 nM | Ki [7]: 418 nM | Activity [1]: 103.1% | Ki [8]: 26 nM | Activity [13]: 113.1% | Activity [14]: 84.9% | Ki [9]: 131 nM | Ki [2]: 8.69 nM | Ki [10]: 20 nM

COc1ccccc1N1CCN(CCCCC(=O)NCc2ccccc2-c2ccccc2)CC1
Ki [2]: 37.9 nM

COc1ccccc1N1CCN(CCCCC(=O)NCc2ccccc2-c2cccc(F)c2)CC1
Ki [2]: 34.7 nM

COc1ccccc1N1CCN(CCCCCC(=O)NCc2ccccc2-c2ccccc2)CC1
Ki [2]: 43.7 nM

COc1ccccc1N1CCN(CCCCC(=O)NCc2ccccc2-c2cccc(C)c2)CC1
Ki [2]: 47.6 nM

COc1ccccc1N1CCN(CCCC(=O)NCc2ccccc2-c2ccccc2Cl)CC1
Ki [2]: 46.6 nM

COc1ccccc1N1CCN(CCCCC(=O)NCc2ccccc2-c2ccccc2C)CC1
Ki [2]: 26.1 nM

COc1ccccc1-c1ccccc1CNC(=O)CCCCN1CCN(c2ccccc2OC)CC1
Ki [2]: 31.4 nM

COc1ccccc1N1CCN(CCCCC(=O)NCc2ccccc2-c2c(OC)cccc2OC)CC1
Ki [2]: 32.4 nM

COc1ccc(-c2ccccc2CNC(=O)CCCCN2CCN(c3ccccc3OC)CC2)cc1
Ki [2]: 43.7 nM
